Test results published in ChEMBL document CHEMBL1125193, “3-(5-Alkyl-4-hydroxy-3-methoxy-1-naphthalenyl)-2-methyl-2-propenoic acids as orally active inhibitors of IL-1 generation” (J Med Chem, 1991).

Experiments:
[1] = C6h was measured as concentration obtained after 6 hr of oral administration in air pouch exudate after oral administration to male F344 rats; format: ADME, organism-based; conditions: F344, rat, read-out: C6h
Procedure, shortened: (§1)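 Male F344 rats given 50 mg/kg orally; drug measured in air-pouch exudate, with concentration at 6 h post-dose and exudate half-life derived; mean ± SEM of 5 rats.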

[2] = Half life was measured as time taken to reach the half of the initial dose in air pouch exudate after oral administration to male F344 rats; format: ADME, organism-based; conditions: F344, rat; procedure, shortened: as §1
[3] = Half life was measured as time taken to reach the half of the initial dose in the blood after oral administration to male F344 rats; format: ADME, organism-based; conditions: F344, rat
Procedure, shortened: (§2)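 Plasma half-life after a single oral dose of 50 mg/kg to male F344 rats; mean ± SEM, 2-3 rats per compound.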

[4] = Area under curve was measured from the graph obtained from concentration Vs time after oral administration to male F344 rats; format: ADME, organism-based; conditions: F344, rat, in vivo
Procedure, shortened: (§3)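 Plasma AUC over 0-4 h from concentration-time course after a single oral dose of 50 mg/kg to male F344 rats; mean ± SEM, 2-3 rats per compound.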

Homo sapiens = species on record: Homo sapiens; assay: Concentration to inhibit human monocyte in blood (IL 1 Generation); format: functional
Procedure, shortened: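 Human monocytes stimulated with LPS ± compound; IL-1 by LAF assay, quantified against a recombinant human IL-1 standard curve. IC50 by least-squares method, mean of two or more experiments.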

Rattus norvegicus [5] = species on record: Rattus norvegicus; assay: Concentration to inhibit rat macrophase […] (IL 1 Generation); format: functional
Procedure, shortened: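 Rat (Fisher) peritoneal macrophages elicited by i.p. 2.5% glycogen and harvested after 4 days. Adherent cells (0.5 × 10^6/well, RPMI 1640 + 1% heat-inactivated normal rat serum, 1.5 h at 37 °C) cultured 4 h with LPS 1 ng/mL ± compound. Intracellular IL-1 by LAF assay against recombinant human IL-1α standard; IC50 by least squares, mean of duplicates.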

Rattus norvegicus [6] = assay: Percent inhibition was measured by in vivo by air pouch model on five rats by local administration at 100 uM; format: functional
Procedure, shortened: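 Rat CMC-LPS air-pouch model, 5 rats per group. Compound dissolved in 5% EtOH-RPMI 1640 with 30% heat-inactivated autologous serum, given locally to 100 μM final exudate concentration at 30 min before and just before LPS. Exudate collected 4 h after LPS; IL-1 by LAF assay against recombinant human IL-1α standard.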

Rattus norvegicus [7] = assay: Percent inhibition was measured in vivo by air pouch model on five rats by oral administration at 200 uM; format: functional
Procedure, shortened: (§4)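 Rat CMC-LPS air-pouch model, 5 rats per group. Compound given orally in 0.5% methyl cellulose 2 h before LPS at 200, 50 or 25 mg/kg. Exudate collected 4 h after LPS; extra- and intracellular IL-1 by LAF assay against recombinant human IL-1α standard.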

Rattus norvegicus [8] = assay: Percent inhibition was measured in vivo by air pouch model on five rats by oral administration at 25 uM; format: functional; conditions: in the assay text read “25 mg/kg” for “25 uM”; procedure, shortened: as §4
Rattus norvegicus [9] = assay: Percent inhibition was measured on untreated rat paw at a dose of 100 mg/kg; format: functional
Procedure, shortened: (§5)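 Rat adjuvant arthritis. Compound given orally once daily from first day of adjuvant treatment at 12.5-100 mg/kg. Adjuvant-untreated paw swelling measured by plethysmometer on day 15; inhibition versus control. Mean ± SEM of 6-10 animals.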

Rattus norvegicus [10] = assay: Percent inhibition was measured on untreated rat paw at a dose of 25 mg/kg; format: functional; procedure, shortened: as §5
Rattus norvegicus [11] = assay: Percent inhibition was measured on untreated rat paw at a dose of 50 mg/kg; format: functional; procedure, shortened: as §5
Rattus norvegicus [12] = assay: Percent inhibition was measured on untreated rat paw at a dose of 12.5 mg/kg; format: functional; procedure, shortened: as §5
Rattus norvegicus [13] = assay: Percent swelling was measured on untreated rat paw at a dose of 12.5 mg/kg; format: functional; procedure, shortened: as §5
Rattus norvegicus [14] = assay: Percent swelling was measured on untreated rat paw at a dose of 25 mg/kg; format: functional; procedure, shortened: as §5
Rattus norvegicus [15] = assay: Percent swelling was measured on untreated rat paw at a dose of 50 mg/kg; format: functional; procedure, shortened: as §5
Rattus norvegicus [16] = assay: Percent inhibition was measured in vivo by air pouch model on five rats by oral administration at 50 uM; format: functional; conditions: in the assay text read “50 mg/kg” for “50 uM”; procedure, shortened: as §4
Rattus norvegicus [17] = assay: Percent swelling was measured on untreated rat paw at a dose of 100 mg/kg; format: functional; procedure, shortened: as §5
[18] = Area under curve was measured from the graph obtained from concentration Vs time; format: ADME; procedure, shortened: as §3
[19] = Half life was measured as time taken to reach the half of the initial dose in air pouch exudate; format: ADME; procedure, shortened: as §1
[20] = Half life was measured as time taken to reach the half of the initial dose in the blood; format: ADME, tissue-based; procedure, shortened: as §2
[21] = C6h was measured as concentration obtained after 6 hr of oral administration in air pouch exudate; format: ADME; conditions: read-out: C6h; procedure, shortened: as §1
Rattus norvegicus [22] = species on record: Rattus norvegicus; assay: Percent inhibition was measured on untreated rat paw at different dosage forms; format: functional; procedure, shortened: as §5
Rattus norvegicus [23] = species on record: Rattus norvegicus; assay: Percent swelling was measured on untreated rat paw at different dosage forms; format: functional; procedure, shortened: as §5
[24] = in the assay text read “200 mg/kg” for “200 uM”
[25] = in the assay text read “at 200 mg/kg” for “at 200 uM”

half-life [3]	AUC [4]	IC50 (Homo sapiens)	IC50 (Rattus norvegicus [5])	Compound	Inhibition (Rattus norvegicus [6])	Inhibition (Rattus norvegicus [7]; [24])	inhibition in vivo at 100 mg/kg (Rattus norvegicus [9])	inhibition in vivo at 25 mg/kg (Rattus norvegicus [10])	inhibition in vivo at 50 mg/kg (Rattus norvegicus [11])	inhibition in vivo at 12.5 mg/kg (Rattus norvegicus [12])	Swelling (Rattus norvegicus [13])	Swelling (Rattus norvegicus [14])	Swelling (Rattus norvegicus [15])	Inhibition (Rattus norvegicus [16])	Swelling (Rattus norvegicus [17])	Inhibition (Rattus norvegicus [7]; [25])	further results
1.72 h	418 µg·h/mL	3000 nM	1400 nM	CCc1cccc2c(/C=C(/C)C(=O)O)cc(OC)c(O)c12	94%	91%	51.4%	34.1%	38.8%	20.1%	44.1%	36.4%	33.8%	65%	26.8%	–	concentration at 6 h [1]: 8760 ng/mL; half-life [2]: 4.15 h; Inhibition (Rattus norvegicus [8]): 40%
0.44 h	108 µg·h/mL	4800 nM	2000 nM	CCc1cccc2c(/C=C(\C)C(=O)O)cc(OC)c(O)c12	85%	–	–	–	–	–	–	–	–	–	–	36%	–
1.07 h	60.4 µg·h/mL	1000 nM	1000 nM	CCCc1cccc2c(/C=C(\C)C(=O)O)cc(OC)c(O)c12	91%	–	–	–	–	–	–	–	–	4%	–	67%	–
–	–	1000 nM	1100 nM	CCCc1cccc2c(/C=C(/C)C(=O)O)cc(OC)c(O)c12	87%	86%	53.6%	8%	46.6%	17%	45.8%	50.8%	29.5%	33%	25.6%	–	AUC [18]: 189 µg·h/mL; half-life [19]: 2.05 h; half-life [20]: 1.07 h; concentration at 6 h [21]: 1940 ng/mL
–	–	–	–	COc1ccc2c(c1)c(CC(=O)O)c(C)n2C(=O)c1ccc(Cl)cc1 [INDOMETHACIN]	–	–	–	–	–	–	–	–	–	–	–	–	Inhibition (Rattus norvegicus [22]): 47.8%; Swelling (Rattus norvegicus [23]): 28.8%
